Results: ChEMBL document CHEMBL1926554, “Diarylheptanoids from the seeds of Alpinia katsumadai as heat shock factor 1 inducers” (J Nat Prod, 2011)
pIC50: −log10 of the molar value. The source made the active and inactive calls. No cut-off for these calls is given here.

Legend:
[1] = test system: NCI-H460; assay: Induction of HSF1 expression in human NCI-H460 cells at 1 uM after 24 hrs by Western blotting relative to control; assay type: functional
In short: (§1)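 NCI-H460 (human non-small-cell lung cancer) cells treated 24 h. Lysates run on SDS-PAGE, transferred to nitrocellulose, probed with antibodies to HSF1, HSP27 and HSP70, detected by ECL. Band signals normalized to β-actin and compared with untreated cells. Mean ± SD of three independent experiments done in triplicate, p < 0.05 versus untreated.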

[2] = test system: NCI-H460; assay: Induction of HSP70 expression in human NCI-H460 cells at 1 uM after 24 hrs by Western blotting relative to control; assay type: functional; in short: as §1
[3] = test system: NCI-H460; assay: Cytotoxicity against human NCI-H460 cells after overnight incubation by MTT assay; assay type: cell-based
In short: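 Human non-small-cell lung cancer NCI-H460 cells. Cytotoxicity read by MTT assay. IC50 taken as the concentration (μM) giving 50% inhibition of cell growth.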

[4] = test system: NCI-H460; assay: Induction of HSP27 expression in human NCI-H460 cells at 1 uM after 24 hrs by Western blotting relative to control; assay type: functional; in short: as §1

| Compound | fold change (FC) [1] | fold change (FC) [2] | pIC50 [3] | fold change (FC) [4] | Activity [1] | Activity [2] | Activity [4] |
| --- | --- | --- | --- | --- | --- | --- | --- |
| COc1cc(O)c(C(/C=C/CC(O)CCc2ccc(O)cc2)c2ccc(O)cc2)c(O)c1C(=O)/C=C/c1ccccc1 (mixture of isomers) | 1.438 | 1.373 | 4.32 | 1.403 |  |  |  |
| CC(=O)O[C@H]1C(=O)[C@@]2(C)[C@H]([C@H](OC(=O)c3ccccc3)[C@]3(O)C[C@H](OC(=O)[C@H](O)[C@@H](NC(=O)c4ccccc4)c4ccccc4)C(C)=C1C3(C)C)[C@]1(OC(C)=O)CO[C@@H]1C[C@@H]2O [PACLITAXEL] |  |  | 5.10 |  |  |  |  |
| COc1cc(O)c(C(/C=C/CC(O)CCc2ccccc2)c2ccc(O)cc2)c(O)c1C(=O)/C=C/c1ccc(O)cc1 (mixture of isomers) | 1.316 | 1.229 | 4.34 | 1.27 |  |  |  |
| O=C(/C=C/c1ccc(O)cc1)C[C@H](O)CCc1ccccc1 |  |  |  |  | inactive | inactive | inactive |
| CC1=C(O)C(=O)C=C2C1=CC=C1[C@@]2(C)CC[C@@]2(C)[C@@H]3C[C@](C)(C(=O)O)CC[C@]3(C)CC[C@]12C [CELASTROL] | 1.066 | 1.371 | 4.91 | 1.216 |  |  |  |
| COc1cc(O)c(C(/C=C/CC(O)CCc2ccccc2)c2ccc(O)cc2)c(O)c1C(=O)/C=C/c1ccccc1 (mixture of isomers) | 1.19 | 1.313 | 4.40 | 1.25 |  |  |  |
| Oc1ccc(CC[C@H](O)C[C@H](O)/C=C/c2ccccc2)cc1 |  |  |  |  | inactive | inactive | inactive |
